Assay results taken from ChEMBL document CHEMBL1165965, “Synthesis and structure-activity relationships of 1,2,3,4-tetrahydropyrido[2,3-b]pyrazines as potent and selective inhibitors of the anaplastic lymphoma kinase” (Bioorg Med Chem, 2010).

Legend:
[1] = molecular target: Protein kinase C delta type (Homo sapiens) (UniProt Q05655); experiment: Inhibition of PRKCD at 1 uM
[2] = molecular target: Cyclin-dependent kinase 9 (Homo sapiens) (UniProt P50750); experiment: Inhibition of CDK9 at 1 uM
[3] = molecular target: Epidermal growth factor receptor (Homo sapiens) (UniProt P04626+P00533+Q15303+P21860); experiment: Inhibition of EGFR S752-I759del mutant at 1 uM; format: protein assay
How it was run: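 Single-concentration screen using Ambit Bioscience KINOMEscan technology across a panel of 250–400 kinases. Per-kinase inhibition from this screen was summarized as S(90), the fraction of kinases inhibited by more than 90%.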

[4] = molecular target: Calcium/calmodulin-dependent protein kinase type II subunit beta (Homo sapiens) (UniProt Q13554); experiment: Inhibition of CAMK2B at 1 uM
How it was run: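 Ambit KINOMEscan screen at a single concentration across a 250–400 kinase panel, recorded as percent inhibition. Selectivity was expressed as S(90), the fraction of kinases inhibited >90%.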

[5] = molecular target: Serine/threonine-protein kinase OSR1 (Homo sapiens) (UniProt O95747); experiment: Inhibition of OSR1 at 1 uM
[6] = molecular target: T1, Serine/threonine-protein kinase Nek5 (Homo sapiens) (UniProt Q6P3R8); experiment: Inhibition of NEK5 at 1 uM
T1 sequence (whole entry): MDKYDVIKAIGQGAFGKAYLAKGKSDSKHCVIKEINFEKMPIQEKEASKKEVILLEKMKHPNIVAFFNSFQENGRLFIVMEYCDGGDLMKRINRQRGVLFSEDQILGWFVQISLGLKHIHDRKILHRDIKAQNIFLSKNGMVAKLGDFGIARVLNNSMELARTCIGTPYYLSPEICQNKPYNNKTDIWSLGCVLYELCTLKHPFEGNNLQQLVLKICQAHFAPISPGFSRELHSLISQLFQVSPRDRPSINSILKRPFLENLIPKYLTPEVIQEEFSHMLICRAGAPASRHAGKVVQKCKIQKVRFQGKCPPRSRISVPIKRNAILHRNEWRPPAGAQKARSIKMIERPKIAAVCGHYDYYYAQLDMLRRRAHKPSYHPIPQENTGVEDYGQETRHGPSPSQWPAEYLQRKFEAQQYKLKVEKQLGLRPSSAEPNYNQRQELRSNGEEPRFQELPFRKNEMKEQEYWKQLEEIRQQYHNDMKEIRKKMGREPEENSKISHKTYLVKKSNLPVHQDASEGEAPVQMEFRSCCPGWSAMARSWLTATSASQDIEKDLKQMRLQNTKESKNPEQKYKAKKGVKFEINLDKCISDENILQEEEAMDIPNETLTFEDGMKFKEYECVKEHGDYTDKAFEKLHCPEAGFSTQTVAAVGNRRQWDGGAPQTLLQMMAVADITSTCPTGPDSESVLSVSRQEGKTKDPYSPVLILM

[7] = molecular target: T2, Serine/threonine-protein kinase 3 (Homo sapiens) (UniProt Q13188); experiment: Inhibition of MST2 at 1 uM
T2 sequence (whole entry): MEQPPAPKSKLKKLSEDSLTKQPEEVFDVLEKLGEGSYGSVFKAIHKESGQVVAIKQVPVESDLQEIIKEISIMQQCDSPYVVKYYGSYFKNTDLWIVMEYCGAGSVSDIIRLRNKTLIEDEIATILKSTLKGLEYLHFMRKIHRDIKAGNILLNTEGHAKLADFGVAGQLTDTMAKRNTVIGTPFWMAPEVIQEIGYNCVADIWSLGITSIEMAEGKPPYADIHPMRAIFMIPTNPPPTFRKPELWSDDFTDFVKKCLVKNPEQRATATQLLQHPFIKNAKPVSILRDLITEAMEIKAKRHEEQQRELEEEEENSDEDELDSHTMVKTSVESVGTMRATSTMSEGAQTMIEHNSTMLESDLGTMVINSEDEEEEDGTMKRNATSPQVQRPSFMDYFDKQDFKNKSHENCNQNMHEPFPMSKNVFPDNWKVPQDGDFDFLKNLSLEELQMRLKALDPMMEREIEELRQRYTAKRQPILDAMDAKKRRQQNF

[8] = molecular target: Serine/threonine-protein kinase 32B (Homo sapiens) (UniProt Q9NY57); experiment: Inhibition of YANK2 at 1 uM
[9] = molecular target: Tyrosine-protein kinase JAK2 (Homo sapiens) (UniProt O60674); experiment: Inhibition of JAK2 JH1 catalytic domain at 1 uM
How it was run: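 Single-concentration screen on the Ambit KINOMEscan platform, run against a panel of 250–400 kinases. Per-kinase inhibition was also summarized as S(90), the fraction of kinases inhibited by more than 90%.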

[10] = molecular target: T3, cGMP-dependent protein kinase 2 (Homo sapiens) (UniProt Q13237); experiment: Inhibition of PRKG2 at 1 uM
T3 sequence (whole entry): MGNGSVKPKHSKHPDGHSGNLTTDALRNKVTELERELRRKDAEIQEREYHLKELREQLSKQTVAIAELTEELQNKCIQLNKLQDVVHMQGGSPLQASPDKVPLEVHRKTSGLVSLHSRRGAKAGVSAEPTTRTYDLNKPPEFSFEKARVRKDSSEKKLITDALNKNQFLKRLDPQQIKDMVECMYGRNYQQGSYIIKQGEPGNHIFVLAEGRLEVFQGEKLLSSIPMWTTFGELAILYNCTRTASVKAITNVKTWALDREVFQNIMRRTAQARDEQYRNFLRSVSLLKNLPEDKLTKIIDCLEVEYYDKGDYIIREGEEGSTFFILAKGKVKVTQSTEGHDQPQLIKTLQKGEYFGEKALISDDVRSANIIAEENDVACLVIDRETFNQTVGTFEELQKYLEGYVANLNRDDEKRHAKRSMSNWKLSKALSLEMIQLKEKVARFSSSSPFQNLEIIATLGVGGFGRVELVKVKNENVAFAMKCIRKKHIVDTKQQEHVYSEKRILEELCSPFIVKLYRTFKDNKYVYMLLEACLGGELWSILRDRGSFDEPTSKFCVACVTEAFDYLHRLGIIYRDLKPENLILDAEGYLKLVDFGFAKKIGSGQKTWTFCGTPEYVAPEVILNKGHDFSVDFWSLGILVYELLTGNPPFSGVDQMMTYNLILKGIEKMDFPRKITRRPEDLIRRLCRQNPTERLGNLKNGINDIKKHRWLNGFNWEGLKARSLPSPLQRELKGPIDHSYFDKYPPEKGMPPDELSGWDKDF

Tyrosine-protein kinase JAK2 (Homo sapiens), sequence (O60674 whole entry, the tested form may be a part): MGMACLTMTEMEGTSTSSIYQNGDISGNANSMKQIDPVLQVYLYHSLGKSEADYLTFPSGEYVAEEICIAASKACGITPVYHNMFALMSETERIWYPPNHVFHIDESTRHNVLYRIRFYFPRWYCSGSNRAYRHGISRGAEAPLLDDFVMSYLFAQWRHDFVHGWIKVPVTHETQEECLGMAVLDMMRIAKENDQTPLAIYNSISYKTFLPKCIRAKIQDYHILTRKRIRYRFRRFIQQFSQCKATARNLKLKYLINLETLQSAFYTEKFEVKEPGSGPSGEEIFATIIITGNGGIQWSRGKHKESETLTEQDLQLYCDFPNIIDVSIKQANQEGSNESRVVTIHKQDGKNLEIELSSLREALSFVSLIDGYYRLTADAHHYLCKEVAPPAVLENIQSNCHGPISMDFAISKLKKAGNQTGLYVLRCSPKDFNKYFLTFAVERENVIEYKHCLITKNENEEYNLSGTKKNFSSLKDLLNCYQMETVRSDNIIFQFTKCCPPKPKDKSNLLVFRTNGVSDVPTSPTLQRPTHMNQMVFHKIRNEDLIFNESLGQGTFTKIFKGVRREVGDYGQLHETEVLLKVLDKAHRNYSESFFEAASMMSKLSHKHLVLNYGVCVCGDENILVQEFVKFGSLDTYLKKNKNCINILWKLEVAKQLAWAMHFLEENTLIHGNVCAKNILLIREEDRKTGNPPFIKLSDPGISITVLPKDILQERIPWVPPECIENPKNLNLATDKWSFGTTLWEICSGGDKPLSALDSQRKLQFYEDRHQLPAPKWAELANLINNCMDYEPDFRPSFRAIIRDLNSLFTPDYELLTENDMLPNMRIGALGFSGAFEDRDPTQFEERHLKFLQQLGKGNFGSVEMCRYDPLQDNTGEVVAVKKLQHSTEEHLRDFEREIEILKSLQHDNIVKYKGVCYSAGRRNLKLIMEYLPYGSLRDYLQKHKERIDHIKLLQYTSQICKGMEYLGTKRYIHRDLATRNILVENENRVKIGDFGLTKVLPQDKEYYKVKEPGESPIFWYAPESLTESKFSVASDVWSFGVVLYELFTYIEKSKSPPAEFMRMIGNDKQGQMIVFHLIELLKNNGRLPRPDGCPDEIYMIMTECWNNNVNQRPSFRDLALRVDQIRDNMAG
Calcium/calmodulin-dependent protein kinase type II subunit beta (Homo sapiens), sequence (Q13554 whole entry): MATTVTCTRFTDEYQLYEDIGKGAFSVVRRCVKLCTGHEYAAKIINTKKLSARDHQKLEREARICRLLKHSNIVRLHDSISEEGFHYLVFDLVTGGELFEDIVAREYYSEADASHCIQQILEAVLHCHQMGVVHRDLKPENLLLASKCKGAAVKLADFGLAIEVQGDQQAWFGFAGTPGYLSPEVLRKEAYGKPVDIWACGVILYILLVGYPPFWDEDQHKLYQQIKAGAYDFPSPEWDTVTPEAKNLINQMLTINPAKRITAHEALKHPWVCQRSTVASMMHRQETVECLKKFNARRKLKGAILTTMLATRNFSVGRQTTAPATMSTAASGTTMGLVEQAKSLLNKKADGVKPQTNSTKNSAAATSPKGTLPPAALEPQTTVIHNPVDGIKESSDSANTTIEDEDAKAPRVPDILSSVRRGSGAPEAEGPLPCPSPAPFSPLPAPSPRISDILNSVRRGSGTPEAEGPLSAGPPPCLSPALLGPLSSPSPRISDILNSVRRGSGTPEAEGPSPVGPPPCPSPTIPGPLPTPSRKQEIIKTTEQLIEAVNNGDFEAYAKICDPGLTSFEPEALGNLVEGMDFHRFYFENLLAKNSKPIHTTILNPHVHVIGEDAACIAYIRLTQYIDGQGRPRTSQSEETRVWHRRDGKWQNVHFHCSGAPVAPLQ
Serine/threonine-protein kinase 32B (Homo sapiens), sequence (Q9NY57 whole entry, the tested form may be a part): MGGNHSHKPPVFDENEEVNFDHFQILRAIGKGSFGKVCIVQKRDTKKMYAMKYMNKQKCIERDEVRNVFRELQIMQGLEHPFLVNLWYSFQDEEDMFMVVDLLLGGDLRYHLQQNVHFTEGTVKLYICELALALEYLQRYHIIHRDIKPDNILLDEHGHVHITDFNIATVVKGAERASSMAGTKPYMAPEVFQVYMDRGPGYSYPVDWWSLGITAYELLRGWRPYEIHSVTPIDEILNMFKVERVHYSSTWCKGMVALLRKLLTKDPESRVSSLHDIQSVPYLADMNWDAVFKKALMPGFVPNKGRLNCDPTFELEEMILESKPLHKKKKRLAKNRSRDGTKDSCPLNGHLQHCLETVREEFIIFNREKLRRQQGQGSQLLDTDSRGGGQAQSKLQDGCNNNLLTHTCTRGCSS
Protein kinase C delta type (Homo sapiens), sequence (Q05655 whole entry, looked up): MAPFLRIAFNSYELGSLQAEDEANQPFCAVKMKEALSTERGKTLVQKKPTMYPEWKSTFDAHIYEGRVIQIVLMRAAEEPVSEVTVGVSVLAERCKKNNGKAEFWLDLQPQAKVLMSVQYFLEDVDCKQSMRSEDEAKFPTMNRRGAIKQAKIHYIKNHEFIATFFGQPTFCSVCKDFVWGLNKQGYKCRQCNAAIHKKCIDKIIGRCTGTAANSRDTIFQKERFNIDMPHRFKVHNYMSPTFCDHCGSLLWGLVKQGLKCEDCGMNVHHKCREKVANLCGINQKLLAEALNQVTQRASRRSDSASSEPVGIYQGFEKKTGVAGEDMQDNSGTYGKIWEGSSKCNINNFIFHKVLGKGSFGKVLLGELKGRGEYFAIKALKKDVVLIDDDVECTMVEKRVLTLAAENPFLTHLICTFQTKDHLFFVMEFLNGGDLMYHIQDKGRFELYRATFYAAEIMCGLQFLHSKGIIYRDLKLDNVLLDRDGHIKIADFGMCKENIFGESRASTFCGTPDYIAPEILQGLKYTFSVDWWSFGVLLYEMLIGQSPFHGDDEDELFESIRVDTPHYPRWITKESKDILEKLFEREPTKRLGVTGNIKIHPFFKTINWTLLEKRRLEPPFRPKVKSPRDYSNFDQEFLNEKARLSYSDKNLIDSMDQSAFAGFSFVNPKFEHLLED
Serine/threonine-protein kinase OSR1 (Homo sapiens), sequence (O95747 2-527 limits assumed): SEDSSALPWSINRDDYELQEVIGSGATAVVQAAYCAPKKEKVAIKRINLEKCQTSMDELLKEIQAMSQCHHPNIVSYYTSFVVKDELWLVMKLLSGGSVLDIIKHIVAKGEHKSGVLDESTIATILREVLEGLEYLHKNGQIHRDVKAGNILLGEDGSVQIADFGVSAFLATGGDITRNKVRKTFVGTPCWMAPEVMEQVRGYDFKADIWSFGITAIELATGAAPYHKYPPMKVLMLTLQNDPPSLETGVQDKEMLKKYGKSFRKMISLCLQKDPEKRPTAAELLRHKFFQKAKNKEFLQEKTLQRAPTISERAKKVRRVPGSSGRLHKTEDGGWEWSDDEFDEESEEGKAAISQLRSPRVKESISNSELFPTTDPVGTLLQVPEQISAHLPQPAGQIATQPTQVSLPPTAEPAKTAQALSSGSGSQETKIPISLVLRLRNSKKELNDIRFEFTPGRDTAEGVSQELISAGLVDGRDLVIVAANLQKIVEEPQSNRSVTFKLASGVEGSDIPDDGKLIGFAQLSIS
Cyclin-dependent kinase 9 (Homo sapiens), sequence (P50750 whole entry): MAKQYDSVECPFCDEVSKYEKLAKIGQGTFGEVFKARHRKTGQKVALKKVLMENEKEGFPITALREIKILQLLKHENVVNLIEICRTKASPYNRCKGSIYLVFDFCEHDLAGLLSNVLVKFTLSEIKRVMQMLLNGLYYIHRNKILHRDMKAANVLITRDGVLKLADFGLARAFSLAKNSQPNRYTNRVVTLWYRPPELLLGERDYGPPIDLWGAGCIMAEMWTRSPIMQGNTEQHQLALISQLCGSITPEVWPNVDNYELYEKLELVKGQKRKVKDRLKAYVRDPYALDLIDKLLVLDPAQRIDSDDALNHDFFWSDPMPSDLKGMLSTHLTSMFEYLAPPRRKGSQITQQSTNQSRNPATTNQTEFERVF

Structure (SMILES) | inhibition [1] [%] | inhibition [2] [%] | inhibition [3] [%] | inhibition [4] [%] | inhibition [5] [%] | inhibition [6] [%] | inhibition [7] [%] | inhibition [8] [%] | inhibition [9] [%] | inhibition [10] [%]
CN1CCN(c2ccc(-c3cnc4c(c3)N(Cc3cc(Cl)ccc3Cl)CCN4)cn2)CC1 | < 50 | < 50 | < 50 | < 50 | < 50 | < 50 | < 50 | < 50 | 95 | < 50
CN1CCN(c2ccc(-c3cnc4c(c3)N(Cc3cc(Cl)ccc3C(F)(F)F)CCN4)cn2)CC1 | < 50 | < 50 | < 50 | < 50 | < 50 | < 50 | < 50 | < 50 | 94 | < 50
CN1CCN(c2ccc(-c3cnc4c(c3)N(Cc3c(F)ccc(F)c3Cl)CCN4)cn2)CC1 | < 50 | < 50 | < 50 | < 50 | < 50 | < 50 | < 50 | < 50 | 77 | < 50
O=C(c1ccc(-c2cnc3c(c2)N(Cc2cc(Cl)ccc2C(F)(F)F)CCN3)cc1)N1CCC(N2CCCC2)CC1 | < 50 | – | < 50 | < 50 | – | – | – | < 50 | 99.5 | < 50
COC1CCN(C(=O)c2ccc(-c3cnc4c(c3)N(Cc3cc(Cl)ccc3C(F)(F)F)CCN4)cc2)CC1 | < 50 | – | < 50 | < 50 | – | – | – | < 50 | – | < 50
FC(F)(F)c1ccc(Cl)cc1CN1CCNc2ncc(-c3ccnc(N4CCNCC4)c3)cc21 | < 50 | < 50 | < 50 | < 50 | < 50 | < 50 | 97 | < 50 | 97 | < 50
CN1CCN(c2ccc(-c3cnc4c(c3)N(Cc3cc(F)ccc3F)CCN4)cn2)CC1 | < 50 | < 50 | < 50 | < 50 | < 50 | < 50 | < 50 | < 50 | 94.7 | < 50
O=C(c1ccc(-c2cnc3c(c2)N(Cc2cc(Cl)ccc2C(F)(F)F)CCN3)cc1)N1CCCCC1 | < 50 | – | < 50 | < 50 | – | – | – | < 50 | 96.3 | < 50
CC(=O)N1CCN(c2cc(-c3cnc4c(c3)N(Cc3cc(Cl)ccc3C(F)(F)F)CCN4)ccn2)CC1 | < 50 | < 50 | < 50 | < 50 | < 50 | < 50 | 88 | < 50 | 96 | < 50
O=C(O)c1ccc(-c2cnc3c(c2)N(Cc2cc(Cl)ccc2C(F)(F)F)CCN3)cc1 | < 50 | – | < 50 | < 50 | – | – | – | < 50 | 95.1 | < 50
